A selection: hits, their analogues and other compounds. The true share with any hit is near 1.2%.
TPT1 inhibitor – Candida albicans TPT1 enzyme inhibitors, primary screen, biochemical, fluorescence polarization. recombinant caTPT1, FP RNA substrate dephosphorylation. inhibition, % at 5 µM. hit rate 0.81% among 300,000. AID 1962, 2009;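 active means inhibition above the mean of all tested compounds plus 3 SD, set per screening campaign, cut at about 24% in these data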
HNF4A DNA FP – change in binding of human HNF4A to DNA, primary screen, biochemical, fluorescence polarization, FITC-DNA; hit rate 0.3% among 360,000; 1 h; activity change, % at 10 µM; AID 1224865, 2016; Hepatocyte nuclear factor 4-alpha (Homo sapiens), P41235; in the data active means activity change above about 30%, passing the limit was not always enough
CSN deneddyl inh – inhibitors of CSN-mediated cullin deneddylation, primary screen, biochemical, fluorescence polarization, uHTS; COP9 signalosome complex subunit 5 (Homo sapiens), Q92905; Purified CSN, SCF-Nedd8-OG deneddylation; inhibition, % at 12.5 µM; hit rate 0.38% among 360,000;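 active means pattern-corrected inhibition above about 35%, with an unprinted fluorescence ratio check between 0.5 and 1.5, limit read from the data, passing the limit was not always enough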
Target sequence (Q92905 whole entry, looked up, one chain of several): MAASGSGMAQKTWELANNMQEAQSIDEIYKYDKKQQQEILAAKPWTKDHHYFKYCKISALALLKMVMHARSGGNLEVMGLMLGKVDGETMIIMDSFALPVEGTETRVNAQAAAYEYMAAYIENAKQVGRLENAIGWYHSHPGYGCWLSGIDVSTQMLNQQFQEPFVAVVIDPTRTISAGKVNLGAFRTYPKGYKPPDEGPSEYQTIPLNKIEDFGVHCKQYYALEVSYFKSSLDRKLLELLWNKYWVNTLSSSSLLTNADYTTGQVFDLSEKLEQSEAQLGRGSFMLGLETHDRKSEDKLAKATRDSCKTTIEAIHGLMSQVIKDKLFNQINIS
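Assay system: Purified human Csn5 enzyme expressed in HEK293T cells | Amount: Enzyme 0.24 nM | Measured by: Fluorescence polarization readout | Medium: Tris/NaCl/DTT buffer, pH 7.5 | Compound dosing: One concentration, 12.5 µM, 0.25% DMSO | Times: 90 min incubation of compound, enzyme and substrate at room temperature | Control set: no-enzyme wells high, enzyme-with-substrate wells low | Read-out: % inhibition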
Rtt109 HAT inh – inhibitors of C. albicans Rtt109/Vps75 HAT, primary screen, biochemical, ThioGlo CoA-SH fluorescence, plate reader | purified Rtt109/Vps75, 4 h | Histone acetyltransferase RTT109 (Candida albicans (strain SC5314 / ATCC MYA-2876)), … | hit rate 0.16% among 330,000 | inhibition, % at 34.9 µM;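 active means inhibition of at least 50% in every replicate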
Numbers stand for hits; 0 = inactive; ? = inconclusive; - = not tested or not shown.

SMILES	TPT1 inhibitor	HNF4A DNA FP	CSN deneddyl inh	Rtt109 HAT inh
O=C1C2C3C=CC(CC3)C2C(=O)N1/N=C/c1ccc(O)cc1 (centres undefined)	0	0	0	0
Cc1ccccc1N1C(S)=C(C#N)C(=O)NC12CCCCC2	0	0	0	86
CN(C)CCCN(C(=O)CCOc1ccccc1)c1nc2c(F)cccc2s1	-	0	0	98
N#CC1=C(N)NC(SCC(=O)O)=C(C#N)C12CCCC2	0	0	0	0
COc1ccc(CNC(=O)C2(c3ccc(Cl)cc3)CC2)cc1	0	0	0	56
O=[N+]([O-])c1ccc(NCCc2ccccc2)c(Br)c1	0	0	0	0
COc1ccc(CNc2ncc(-c3cccc([N+](=O)[O-])c3)n2C)c(OC)c1OC	0	0	0	0
COc1ccc(Cc2c(-c3ccco3)nc3ccc(Cl)cn23)c(C)c1	-	0	40	-
COc1cc(OC)cc(C(=O)N2CCN(C(=O)c3cccnc3)CC2)c1	0	0	0	0
COc1ccc(/C=N/Nc2cc(C)nc3ccccc23)cc1	0	0	0	0
COc1cccc(NC(=O)CCC(=O)NCc2ccco2)c1	0	0	69.9	0
CC[C@]12c3[nH]c4cc(CCC(=O)N(C)C)ccc4c3CCN1C(=O)[C@@H](CC(=O)NCCCn1ccnc1)C[C@@H]2C(=O)N1CCN(C(=O)c2ccco2)CC1	-	0	0	0
CN(C)c1ccc(C=C2SC(=S)N(Cc3ccco3)C2=O)cc1	-	0	0	-
COc1ccc(OC)c(C(=O)COC(=O)COc2ccccc2F)c1	-	0	0	0
C=CCSC1=N/C(=C\c2sccc2C)C(=O)S1	0	0	0	0
C#CCOCCOCCOCCNc1nc(N2CCN(C(=O)CCCCCCCCCCNC(=O)Cn3cc(CCCCCN)nn3)CC2)nc(N2CCN(C(=O)CCCCCCCCCCNC(=O)Cn3cc(CCCCCN)nn3)CC2)n1	0	38.1	59.8	?
COc1ccc(Cc2nnc(NC(=O)c3cc(OC)c(OC)c(OC)c3)s2)cc1	0	0	0	55
CCc1cc(CNC(=O)C2CCC(=O)N(CCc3ccc(OC)cc3)C2)on1 (centres undefined)	0	39	0	0
O=C(O)c1cc(O)c2c(c1)[C@H]([C@H]1c3cc(C(=O)O)cc(O)c3C(=O)c3c(O[C@@H]4O[C@H](CO)[C@@H](O)[C@H](O)[C@H]4O)cccc31)c1cccc(OC3O[C@H](CO)[C@@H](O)[C@H](O)[C@H]3O)c1C2=O (some centres undefined)	75	0	0	0
COCCCn1c(C(=O)Nc2ccc3c(c2)OCO3)cc2c(=O)n3cccc(C)c3nc21	-	0	42	-
CC1(C)C(/C=C/C=C/C=C/C=C2\N(CCCCS(=O)(=O)O)c3ccc4ccccc4c3C2(C)C)=[N+](CCCCS(=O)(=O)[O-])c2ccc3ccccc3c21	75.3	0	0	0
COc1ccc(NC(=O)c2ccc(NC(=O)c3ccncc3)cc2)cc1	0	0	0	0
CCOC(=O)[C@]12CCCC=C1N(Cc1ccco1)C(=O)[C@H](CC(=O)N1CCOCC1)C2	-	0	0	-
Cc1ccc(-c2nc3s/c(=C\c4ccco4)c(=O)n3n2)cc1	0	0	38	0
COCC(=O)OCC(=O)Nc1cc(C)c(C)cc1[N+](=O)[O-]	0	0	0	50
SMILES	TPT1 inhibitor	HNF4A DNA FP	CSN deneddyl inh	Rtt109 HAT inh
CCCCCCCC(=O)N/N=C(\C)c1cccnc1	0	0	58.4	0
Cc1cnc(CNC(=O)c2ccc(OC3CCN(C(=O)C4CC4)CC3)cc2)cn1	0	40	0	0
O=C(NCc1cc(C(F)(F)F)ccc1Cl)c1cccc2c1C(=O)c1ccc(N3CCCCC3)cc1S2(=O)=O	-	0	55.1	0
COc1ccc(N2CCN(C(=O)CNC(=O)Cc3ccccc3)CC2)cc1	0	0	0	52.7
Cc1ccc(/C=c2\sc3nc(-c4ccccc4Br)nn3c2=O)o1	0	0	50	0
O=C(Nc1cccc(-c2nc3ncccc3o2)c1)c1sc2cc(Cl)ccc2c1Cl	0	175.6	0	0
O=C(/C=C/c1ccc([N+](=O)[O-])cc1)c1cccs1	0	0	0	0
COC(=O)c1ccc(-c2ccco2)n1Cc1ccccc1Cl	0	0	49	0
O=C(O)c1ccc2c(c1)C(=O)N(c1cccc(C(=O)/C=C/c3ccccc3)c1)C2=O	0	0	45	0
Cc1cccc(NS(=O)(=O)c2cc(C(=O)N3CCCCCC3)ccc2C)c1	0	0	0	0
Cc1ccc(C2=NOC(C)(c3nnc(-c4ccc(Cl)cc4)o3)C2)cc1 (centres undefined)	0	36	0	0
CCN1C(=O)C(=CC=CN(C)c2ccccc2)SC1=S	-	0	63.9	-
CC(=O)Nc1cc(-c2cccc(C(=O)NCCN(C)C)c2)cn2c(-c3ccc(F)c(Cl)c3)cnc12	-	0	82	-
O=C(COc1ccc(/C=N/NC(=O)c2ccc(O)cc2)cc1)Nc1cccc([N+](=O)[O-])c1	0	0	59	0
COc1ccc(/C=C2\Oc3cc(OCC(=O)N4CCC(C(=O)O)CC4)ccc3C2=O)c(OC)c1OC	0	0	0	0
Cc1ccc(C(=O)NCCNC(=O)COc2ccccc2Cl)cn1	0	0	0	51
Cc1ccc(CN2CC(C(=O)NNC(=O)c3ccc(F)cc3)CC2=O)cc1 (centres undefined)	-	0	0	0
COc1cc(C(C)=O)ccc1OCC(=O)N1CCc2ccccc2C1	0	0	92	0
Cc1cn([C@H]2C[C@H](O)[C@@H](CNCc3cc(Br)ccc3OCc3ccccc3)O2)c(=O)[nH]c1=O	-	0	0	-
CC(=O)NN1C(=O)/C(=C\c2ccccc2)SC1=S	0	0	0	0
NS(=O)(=O)c1ccc(CNC(=O)C2(c3ccc(Cl)cc3)CC2)cc1	0	0	0	0
CCNC(=O)C1(C)CCCN(C(=O)c2ccc(F)c(C)c2)C1 (centres undefined)	-	0	0	-
O=C(Nc1nc(-c2nc3ccccc3s2)cs1)c1ccc(S(=O)(=O)N2CCOCC2)cc1	0	0	0	62
C=CCNC(=O)/C(C#N)=C/c1c(N2CCCCCC2)nc2ccccn2c1=O	0	0	56.7	0
CCC(=O)N/N=C/c1ccc(-c2ccc([N+](=O)[O-])cc2)o1	0	0	0	0
SMILES	TPT1 inhibitor	HNF4A DNA FP	CSN deneddyl inh	Rtt109 HAT inh
O=S(=O)(c1ccc(Cl)cc1)N1CCN(c2ncccn2)CC1	0	0	0	64
O=C(c1cccc(S(=O)(=O)Nc2ccc(F)cc2)c1)N1CCC1	-	0	0	0
O=C(C=Cc1ccc2c(c1)OCO2)OCC=Cc1ccc2c(c1)OCO2	-	0	0	0
C#CCN1C(=O)S/C(=C\c2cc3c(cc2OC)OCO3)C1=O	0	0	50	0
Cc1ccc(C#N)c(SCc2nnc(-c3ccc(Cl)cc3)o2)n1	0	0	0	57.6
OC(c1ccc(Cl)c(Cl)c1)c1ncc(-c2ccccc2C(F)(F)F)[nH]1 (centres undefined)	-	0	0	-
COc1ccc(Nc2nc3ccccc3s2)cc1	0	0	0	0

Screening data: PubChem, several laboratories
